# FAS-TE inh: blocks the thioesterase domain of human fatty acid synthase; P49327; recombinant FAS-TE, OMFH fluorogenic substrate, fluorescence endpoint; inhibition, % at 15 µM; 0.67% of 360,000 active;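 active = compounds whose normalised, plate-corrected inhibition of enzyme fluorescence in the single-dose primary screen is 50% or more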;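 note: 0% = DMSO with enzyme and 100% = substrate without enzyme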
# Rtt109 Vps75: C. albicans Rtt109 histone acetyltransferase inhibition; AID 540336; purified Rtt109/Vps75, ThioGlo CoA-SH fluorescence, 4 h; inhibition, % at 34.9 µM; 0.16% of 330,000 active;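 active = inhibition of at least 50% in every replicate; inconclusive = best replicate reaches 50% inhibition but some replicates fall short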
# M18AAP inhibitor: blocks P. falciparum M18 aspartyl aminopeptidase; recombinant PfM18AAP, H-Glu-NHMec fluorogenic cleavage; inhibition, % at 7.35 µM; 1.2% of 290,000 active;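 active = inhibition above the campaign mean inhibition over all tested compounds plus 3 SD, cut at about 28% in these data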;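 note: 0% = plate median of test compound wells and 100% = 2 mM ZnCl2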
# HDAC3 inh: blocks human histone deacetylase 3. O15379. recombinant HDAC3, fluorogenic peptide/trypsin coupled, fluorescence. inhibition, % at 8.3 µM. 0.15% of 320,000 active. AID 2718; in the data active = inhibition above about 26%, passing the limit was not always enough; inconclusive = no clear call, values can overlap the other calls
# ALR inh: blocks human ALR sulfhydryl oxidase activity. inhibition, % (concentration not given with the values). purified ALR, DTT oxidation, H2O2 HRP-luminol luminescence. AID 485317. 3.8% of 290,000 active;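 active = mean replicate inhibition above about 79%, with every replicate also reaching it, limit read from the data; inconclusive = only one of the two criteria met; inactive = mean below limit and not every replicate reaching it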
# Target sequence (P55789 whole entry, looked up): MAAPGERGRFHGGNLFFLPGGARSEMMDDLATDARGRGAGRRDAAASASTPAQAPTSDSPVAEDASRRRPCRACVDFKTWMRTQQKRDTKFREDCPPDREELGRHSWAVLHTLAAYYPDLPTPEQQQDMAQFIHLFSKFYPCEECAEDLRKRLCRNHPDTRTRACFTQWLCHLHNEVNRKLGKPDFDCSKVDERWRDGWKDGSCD
# UCH37 inh: blocks the human deubiquitinase UCH37; Q9Y5K5; inhibition, % (no concentration beside the values); purified proteasome/UCH37, Ub-AMC cleavage fluorescence; 0.33% of 330,000 active;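 active = mean inhibition over replicate wells above about 20%, limit read from the data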;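 note: 0% = compound-free wells with enzyme and 100% = wells lacking proteasome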
#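 System: Proteasome-associated human UCH37 deubiquitinase; Input: 0.15 nM proteasome in added enzyme buffer; Also added: Ub-AMC substrate from 1 µM stock; Incubation: 30 min compound-proteasome preincubation then 25 min substrate reaction, room temperature; Detection: fluorescence, ex 355 nm, em 460 nm; Read-out: % inhibition of Ub-AMC cleavage fluorescence; Benchmarks: no-proteasome and no-compound wells.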
# * marks the source's active call; other numbers are inactive results; i = inactive; ? = inconclusive; · = no result shown. The list is not random: actives were taken first. Their share in the collection is about 4.6%.
SMILES,FAS-TE inh,Rtt109 Vps75,M18AAP inhibitor,HDAC3 inh,ALR inh,UCH37 inh
CN1CCN(CCCNC(=O)c2ccc3c(c2)N(Cc2ccc(F)cc2)CCS3)CC1,-4.4,-35.1,7.1,-66.1,98.9*,i
CC(=NNC(=O)c1ccn(C)n1)c1ccncc1,·,·,·,·,·,5.0
Cc1ccc(NC(=O)CSc2nncc3ccccc23)cc1,-1.2,6.2,12.3,5.8,99.1*,9.5
O=C(O)CN1C(=O)/C(=C\c2cc(Br)ccc2OCc2ccccc2F)SC1=S,21.1,0.9,11.4,5.6,17.9,24.1*
Cc1ccc(S(=O)(=O)n2ccc(OC(=O)c3cccs3)n2)cc1,5.1,0.7,3.9,89.8*,70.1,-1.8
COC(=O)CCS(=O)(=O)c1nc(-c2ccccc2)cc(C(F)(F)F)n1,19.3,67.6*,-3.5,-3.8,97.7*,4.4
O=C(N/N=C/C=C/c1ccccc1[N+](=O)[O-])c1cc(-c2cccnc2)nc2ccccc12,31.6,4.8,1.6,-0.3,-7.0,·
Cc1ccc(C)c(N=Cc2cc3c(cc2[N+](=O)[O-])OCO3)c1,-32.6,-1.9,17.1,-5.6,-10.7,-0.3
O=C(CNc1ccc(F)cc1)NN=Cc1c(O)ccc2ccccc12,·,·,·,·,·,-0.9
CC1(C)CC(=O)C(C=Nn2c(C(F)(F)F)nc3ccccc3c2=O)=C(O)C1,·,·,·,·,·,2.2
COc1ccc(NC2CCCN(C(=O)c3ccc(C)nc3)C2)cc1 (centres undefined),-4.5,-14.1,5.1,4.0,98.6*,2.6
COc1ccc(C(C2C(=O)CC(C)(C)CC2=O)C2C(=O)CC(C)(C)CC2=O)cc1CO,-5.1,1.9,5.6,-0.1,96.2*,1.1
Cc1cc([N+](=O)[O-])ccc1NCc1ccccc1[N+](=O)[O-],12.4,-0.1,3.2,-6.6,-3.0,4.3
O=C(NN=Cc1ccc(N2CCCCC2)o1)c1ccccc1,·,·,·,·,·,6.9
O=C(NNC(=O)C1[C@H]2CCCC[C@@H]12)c1ccc(=O)oc1 (some centres undefined),-3.6,20.7,7.6,-0.7,95.9*,-119.4
O=C(NNS(=O)(=O)c1cc(Cl)cc(Cl)c1)c1sccc1-n1cccc1,-6.4,1.8,6.1,-0.9,87.9*,-0.1
S=C1NC2=C(CCCC2=C2SCCS2)C(c2ccccc2)N1 (centres undefined),4.6,-2.8,-12.0,95.0*,7.5,5.7
CCn1c(SCC(=O)NN=C/C=C/c2ccco2)nnc1-c1ccccc1,·,·,·,·,·,7.2
CCCn1c(/C=C/c2ccco2)nc2ccccc21,-16.0,0.6,3.0,-8.3,89.2*,-50.1
O=C(NNS(=O)(=O)c1ccc(C(=O)NC2CCCC2)cc1)c1ccncc1,-6.1,-0.4,10.9,-6.1,98.5*,2.4
COC(=O)[C@@]1(Cc2ccc(OC)cc2)[C@H]2c3cc(C(=O)N4CCCC4)n(Cc4ccc(C)o4)c3C[C@H]2CN1C(=O)c1ccccc1,·,·,-6.7,·,·,·
CC(=O)Nc1cccc(/C(C)=N/Nc2nc3ccccc3s2)c1,9.2,-3.0,8.6,10.9,97.9*,·
Cc1ccc(-c2cc(C(=O)NN=Cc3c[nH]c4ccccc34)[nH]n2)cc1,·,·,·,·,·,4.6
COC(=O)C1(Cc2ccc(O)c(CC3OC3(C)C)c2)OC(=O)C(O)=C1c1ccc(O)cc1 (centres undefined),-2.3,6.4,·,3.6,97.6*,6.9
CCOC(=O)N1CCN(C(=O)CSCC(=O)Nc2nc(-c3ccc(C)cc3)cs2)CC1,-9.3,4.8,-6.6,10.1,99.0*,5.4
SMILES,FAS-TE inh,Rtt109 Vps75,M18AAP inhibitor,HDAC3 inh,ALR inh,UCH37 inh
Cc1ccc2c(C)c(C(=O)Nc3ccc(S(=O)(=O)Nc4onc(C)c4C)cc3)oc2c1,-0.2,17.0,6.4,7.3,96.7*,4.0
Cn1c(-c2ccc(Br)cc2)cnc1NCc1cccnc1,-6.7,-7.3,3.6,-2.5,20.5,3.2
CCOC(=O)[C@@H]1[C@H]2COc3ccc(Br)cc3[C@H]2N2C(=O)N(c3ccc(Br)cc3)C(=O)[C@]12C,41.6,5.0,0.2,0.0,-5.8,-0.4
O=C(CSc1nnc(CNC(=O)c2c(F)cccc2Cl)o1)Nc1ccc2c(c1)OCO2,-6.2,-5.6,-1.0,-1.7,97.1*,2.5
N#Cc1c(-c2ccco2)nc(SCC(=O)Nc2cccc(Cl)c2)[nH]c1=O,11.7,5.3,-0.5,4.3,98.6*,2.2
Cc1ccc(-c2nnc(Nc3ccc(C(=O)N(C)C)cc3)c3ccccc23)cc1S(=O)(=O)NCC1CCCO1 (centres undefined),-5.6,13.8,8.2,-3.2,-15.0,-0.6
Cn1c(SCC(=O)Nc2ccc(N3CCOCC3)cc2)nnc1C1CC1,-6.6,3.5,·,1.4,?,4.8
Cc1ccc(C=NNC(=O)C[n+]2ccccc2)s1,·,·,·,·,·,7.0
COc1ccc(-c2cc(C(=O)NN=Cc3cccnc3)c3ccccc3n2)cc1,·,·,·,·,·,-53.2

# High-throughput results deposited in PubChem BioAssay by several laboratories.
